ChEMBL document CHEMBL1811768, “Synthesis of N-substituted 3,5-bis(arylidene)-4-piperidones with high antitumor and antioxidant activity” (J Med Chem, 2011)
Activity calls are given as the source filed them. The calls are words filed in the database; no cut-off is given here.

How the values were obtained:
[1] = Cytotoxicity against rat H9c2 cells assessed as cell viability at 10 uM after 24 hrs by MTT assay relative to control; assay type: cell-based; conditions: read-out: Activity
MCF7 [2] = experiment: Cytotoxicity against human MCF7 cells assessed as cell viability at 10 uM after 24 hrs by MTT assay relative to control; assay type: functional; conditions: MCF7, 24 h, read-out: Activity
In short: (§1)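 MTT viability assay in human A2780 and MCF-7 cancer cells. Cells were exposed to compound at 10 μM for 24 h. Results are given as percent cell viability relative to the respective untreated control.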

A2780 [3] = experiment: Cytotoxicity against human A2780 cells assessed as cell viability at 10 uM after 24 hrs by MTT assay relative to control; assay type: functional; conditions: A2780, 24 h, read-out: Activity; in short: as §1
A2780 [4] = experiment: Induction of cell cycle arrest at G2/M phase in human A2780 cells assessed as modulation of p21 expression; assay type: functional, cell-based
OV4 = experiment: Cytotoxicity against human OV4 cells by MTT assay; assay type: functional, cell-based
A2780 [5] = experiment: Antitumor activity against human A2780 cells in xenograft model assessed as increase of caspase 3 level in tumor; assay type: functional, cell-based
A2780 [6] = experiment: Induction of cell cycle arrest at G2/M phase in human A2780 cells assessed as modulation of cyclin expression; assay type: functional, cell-based
A2780 [7] = experiment: Induction of apoptosis in human A2780 cells assessed as caspase 3 activation; assay type: functional, cell-based
A2780 [8] = experiment: Antitumor activity against human A2780 cells in xenograft model assessed as increase of PARP level in tumor; assay type: functional, cell-based
[9] = target: Signal transducer and activator of transcription 3 (Homo sapiens) (UniProt P40763); experiment: Inhibition of STAT3 phosphorylation at Tyr705 in human A2780 cells; assay type: cell-based
Blood = experiment: Biodistribution in ip dosed rat blood after 3 hrs; assay type: ADME, organism-based; conditions: in vivo
A2780 [10] = experiment: Induction of apoptosis in human A2780 cells assessed as cleavage of PARP by Western blot analysis; assay type: functional, cell-based
[11] = Inhibition of JAK/STAT3 pathway in human A2780 cells assessed as reduction in VEGF level; assay type: cell-based
Homo sapiens = species: Homo sapiens; experiment: Cytotoxicity against human A2780DDP cells by MTT assay; assay type: functional, cell-based
OVCA3 = experiment: Cytotoxicity against human OVCA3 cells by MTT assay; assay type: functional, cell-based
A2780 [12] = experiment: Antitumor activity against human A2780 cells in xenograft model assessed as reduction of STAT3 phosphorylation at Tyr705/Ser727 level in tumor; assay type: functional, cell-based
A2780 [13] = experiment: Induction of cell cycle arrest at G2/M phase in human A2780 cells assessed as modulation of CDK2 expression; assay type: functional, cell-based
[14] = Inhibition of JAK/STAT3 pathway in human A2780 cells assessed as reduction in survivin level; assay type: cell-based
[15] = target: Signal transducer and activator of transcription 3 (Homo sapiens) (UniProt P40763); experiment: Inhibition of STAT3 phosphorylation at Tyr705/Ser727 in human A2780 cells by Western blot analysis; assay type: cell-based
[16] = target: Tyrosine-protein kinase JAK1 (Homo sapiens) (UniProt P23458); experiment: Inhibition of JAK1 phosphorylation in human A2780 cells; assay type: cell-based
[17] = Inhibition of JAK/STAT3 pathway in human A2780 cells assessed as reduction in Bcl-2 level; assay type: cell-based
PA-1 = experiment: Cytotoxicity against human PA1 cells by MTT assay; assay type: functional, cell-based
A2780 [18] = experiment: Antitumor activity against human A2780 cells in xenograft model assessed as reduction of JAK phosphorylation level in tumor; assay type: functional, cell-based
Kidney = experiment: Biodistribution in ip dosed rat kidney after 3 hrs; assay type: ADME, organism-based; conditions: in vivo
Liver = experiment: Biodistribution in ip dosed rat liver after 3 hrs; assay type: ADME, organism-based; conditions: in vivo
MCF7 [19] = experiment: Induction of apoptosis in human MCF7 cells assessed as caspase 3 activation by Western blot analysis; assay type: functional, cell-based
A2780 [20] = experiment: Induction of Fas/CD95 expression in human A2780 cells; assay type: functional, cell-based
Rattus norvegicus = experiment: Biodistribution in ip dosed rat stomach after 3 hrs; assay type: ADME, organism-based; conditions: in vivo
A2780 [21] = experiment: Induction of apoptosis in human A2780 cells assessed as caspase 8 activation; assay type: functional, cell-based
SK-OV-3 = experiment: Cytotoxicity against human SKOV3 cells by MTT assay; assay type: functional, cell-based
A2780 [22] = experiment: Induction of cell cycle arrest at G2/M phase in human A2780 cells assessed as modulation of p27 expression; assay type: functional, cell-based
A2780 [23] = experiment: Induction of apoptosis in human A2780 cells assessed as caspase 3 activation by Western blot analysis; assay type: functional, cell-based
MCF7 [24] = experiment: Induction of apoptosis in human MCF7 cells assessed as cleavage of PARP by Western blot analysis; assay type: functional, cell-based
[25] = target: Signal transducer and activator of transcription 3 (Homo sapiens) (UniProt P40763); experiment: Inhibition of STAT3 phosphorylation at Tyr705/Ser727 in human MCF7 cells by Western blot analysis; assay type: cell-based
A2780 [26] = experiment: Induction of cell cycle arrest at G2/M phase in human A2780 cells assessed as modulation of p53 expression; assay type: functional, cell-based
[27] = Inhibition of JAK/STAT3 pathway in human A2780 cells assessed as reduction in Bcl-xL level; assay type: cell-based
A2780 [28] = experiment: Antitumor activity against human A2780 cells in xenograft model assessed as tumor growth inhibition; assay type: functional, cell-based

Sequence of Signal transducer and activator of transcription 3 (Homo sapiens) (P40763 whole entry): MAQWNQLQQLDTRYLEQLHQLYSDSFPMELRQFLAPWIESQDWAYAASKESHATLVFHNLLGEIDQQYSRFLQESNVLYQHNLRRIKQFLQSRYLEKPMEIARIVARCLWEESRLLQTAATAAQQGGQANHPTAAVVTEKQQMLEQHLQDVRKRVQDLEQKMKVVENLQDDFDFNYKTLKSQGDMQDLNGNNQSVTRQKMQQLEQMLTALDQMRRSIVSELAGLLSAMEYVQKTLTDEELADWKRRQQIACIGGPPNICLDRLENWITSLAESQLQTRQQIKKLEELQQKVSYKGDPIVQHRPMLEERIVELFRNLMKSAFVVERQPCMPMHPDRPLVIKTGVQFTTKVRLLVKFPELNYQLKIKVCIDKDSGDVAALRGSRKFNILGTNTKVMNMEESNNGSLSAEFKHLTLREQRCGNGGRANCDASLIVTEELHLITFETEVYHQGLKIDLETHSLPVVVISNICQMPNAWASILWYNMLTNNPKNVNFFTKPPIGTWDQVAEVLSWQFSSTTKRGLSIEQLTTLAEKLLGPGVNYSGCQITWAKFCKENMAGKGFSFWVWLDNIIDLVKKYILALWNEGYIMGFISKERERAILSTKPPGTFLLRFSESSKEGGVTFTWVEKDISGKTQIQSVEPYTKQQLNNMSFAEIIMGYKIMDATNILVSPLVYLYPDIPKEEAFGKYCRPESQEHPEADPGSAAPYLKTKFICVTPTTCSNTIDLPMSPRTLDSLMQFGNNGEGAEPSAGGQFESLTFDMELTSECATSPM
Sequence of Tyrosine-protein kinase JAK1 (Homo sapiens) (P23458 whole entry): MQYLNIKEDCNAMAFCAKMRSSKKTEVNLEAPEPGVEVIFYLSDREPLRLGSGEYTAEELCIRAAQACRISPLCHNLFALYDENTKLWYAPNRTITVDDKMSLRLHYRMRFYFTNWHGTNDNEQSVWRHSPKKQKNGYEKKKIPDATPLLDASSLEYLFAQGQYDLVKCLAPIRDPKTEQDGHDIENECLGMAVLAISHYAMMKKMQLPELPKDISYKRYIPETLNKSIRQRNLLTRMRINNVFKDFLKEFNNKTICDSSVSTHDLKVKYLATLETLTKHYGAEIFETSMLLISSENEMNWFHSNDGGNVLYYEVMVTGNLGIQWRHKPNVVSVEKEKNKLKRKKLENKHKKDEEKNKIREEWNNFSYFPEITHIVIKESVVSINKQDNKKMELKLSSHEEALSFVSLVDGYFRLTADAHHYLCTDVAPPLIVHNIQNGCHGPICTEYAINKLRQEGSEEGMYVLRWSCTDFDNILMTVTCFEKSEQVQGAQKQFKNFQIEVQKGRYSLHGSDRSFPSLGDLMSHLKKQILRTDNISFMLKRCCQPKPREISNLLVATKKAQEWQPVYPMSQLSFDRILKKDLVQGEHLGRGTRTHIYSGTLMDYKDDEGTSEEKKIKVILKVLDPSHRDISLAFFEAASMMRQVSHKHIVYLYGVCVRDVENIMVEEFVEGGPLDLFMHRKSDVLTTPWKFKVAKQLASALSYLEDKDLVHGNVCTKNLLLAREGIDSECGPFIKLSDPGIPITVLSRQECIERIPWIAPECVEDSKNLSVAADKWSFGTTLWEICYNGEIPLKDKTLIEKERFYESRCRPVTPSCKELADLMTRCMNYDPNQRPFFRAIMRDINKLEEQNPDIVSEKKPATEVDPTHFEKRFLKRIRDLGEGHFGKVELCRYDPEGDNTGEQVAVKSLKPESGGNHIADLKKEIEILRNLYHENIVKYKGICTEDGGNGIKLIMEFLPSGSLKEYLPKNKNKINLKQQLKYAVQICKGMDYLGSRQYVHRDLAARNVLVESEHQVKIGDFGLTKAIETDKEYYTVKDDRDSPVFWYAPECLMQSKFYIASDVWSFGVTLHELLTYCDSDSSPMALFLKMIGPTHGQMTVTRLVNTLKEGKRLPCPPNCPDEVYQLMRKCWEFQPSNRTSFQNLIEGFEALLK

CC1=C(CN2C/C(=C\c3ccc(F)cc3)C(=O)/C(=C/c3ccc(F)cc3)C2)C(C)(C)N([O])C1(C)C
viability at 24 h, 10 µM [1]: 56.8%
viability at 10 µM (MCF7 [2]): 42%
viability at 10 µM (A2780 [3]): 6.75%

CC1(C)C=C(CN2C/C(=C\c3ccc(F)cc3)C(=O)/C(=C/c3ccc(F)cc3)C2)C(C)(C)N1[O]
Activity (A2780 [4]): Active
Activity (OV4): Active
Activity (A2780 [5]): Active
viability at 24 h, 10 µM [1]: 88.5%
Activity (A2780 [6]): Active
Activity (A2780 [7]): Active
Activity (A2780 [8]): Active
inhibition [9]: Active
Drug uptake (Blood): Active
viability at 10 µM (MCF7 [2]): 16.6%
Activity (A2780 [10]): Active
inhibition [11]: Active
Activity (Homo sapiens): Active
Activity (OVCA3): Active
Activity (A2780 [12]): Active
Activity (A2780 [13]): Active
inhibition [14]: Active
inhibition [15]: Active
inhibition [16]: Active
inhibition [17]: Active
Activity (PA-1): Active
Activity (A2780 [18]): Active
viability at 10 µM (A2780 [3]): 20.5%
Drug uptake (Kidney): Active
Drug uptake (Liver): Active
Activity (MCF7 [19]): Active
Activity (A2780 [20]): Active
Drug uptake (Rattus norvegicus): Active
Activity (A2780 [21]): Active
Activity (SK-OV-3): Active
Activity (A2780 [22]): Active
Activity (A2780 [23]): Active
Activity (MCF7 [24]): Active
inhibition [25]: Active
Activity (A2780 [26]): Active
inhibition [27]: Active
growth inhibition (GI) (A2780 [28]): Dose-dependent effect

CC1(C)C=C(CN2C/C(=C\c3ccccc3F)C(=O)/C(=C/c3ccccc3F)C2)C(C)(C)N1[O]
viability at 24 h, 10 µM [1]: 86.3%
viability at 10 µM (MCF7 [2]): 53.5%
viability at 10 µM (A2780 [3]): 12.5%

O=C1/C(=C/c2ccc(F)cc2)CNC/C1=C\c1ccc(F)cc1
viability at 24 h, 10 µM [1]: 61.4%
viability at 10 µM (MCF7 [2]): 17.1%
viability at 10 µM (A2780 [3]): 12.4%

COc1ccc(/C=C2\CNC/C(=C\c3ccc(OC)c(OC)c3OC)C2=O)c(OC)c1OC
viability at 24 h, 10 µM [1]: 32.3%
viability at 10 µM (MCF7 [2]): 56.6%
viability at 10 µM (A2780 [3]): 11%

CC1(C)CCC(C)(/C=C/CN2C/C(=C\c3ccc(F)cc3)C(=O)/C(=C/c3ccc(F)cc3)C2)N1[O] (stereo unspecified)
viability at 24 h, 10 µM [1]: 51.9%
viability at 10 µM (MCF7 [2]): 43.1%
viability at 10 µM (A2780 [3]): 5.81%

CC1(C)C=C(CN2C/C(=C\c3ccc(F)cc3)C(=O)/C(=C/c3ccc(F)cc3)C2)C(C)(C)N1
viability at 24 h, 10 µM [1]: 78.8%
viability at 10 µM (MCF7 [2]): 28.3%
viability at 10 µM (A2780 [3]): 4.79%

CC1(C)c2cnc(CN3C/C(=C\c4ccc(F)cc4)C(=O)/C(=C/c4ccc(F)cc4)C3)cc2C(C)(C)N1[O]
viability at 24 h, 10 µM [1]: 46.6%
viability at 10 µM (MCF7 [2]): 42.7%
viability at 10 µM (A2780 [3]): 5.26%

CC1(C)C=C(CN2C/C(=C\c3ccc(F)cc3)C(=O)/C(=C/c3ccc(F)cc3)C2)CC(C)(C)N1[O]
viability at 24 h, 10 µM [1]: 51.4%
viability at 10 µM (MCF7 [2]): 20.1%
viability at 10 µM (A2780 [3]): 6.86%
